zfTRPN1 agonist – zebrafish TRPN1 (NompC) channel agonism | HEK293 zebrafish TRPN1-YFP, Fluo-8 calcium fluorescence; 100% = response to 87 µM carbachol | activation, % at 3 µM | actives 0.18% (n = 220,000) | AID 1424;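 active means activation above its plate's cutoff, the mean activation of test wells on that plate plus 3 SD, cut at about 19% in these data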
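Material: zebrafish TRPN1-YFP in HEK293 cells; Doses: single test compound dose, 3 µM nominal, 0.3% DMSO; Timing: dye loading 1 h at 37 °C, then 30 min room temperature; Technique: intracellular calcium fluorescence with Fluo-8; Benchmarks: high carbachol 87 µM, low DMSO alone.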
TRPML3 agonist – agonists of human TRPML3 channel. Q8TDD5. HEK293 TRPML3-YFP, Fluo-8 calcium fluorescence; 100% = the carbachol control signal. activation, % at 3 µM. actives 0.29% (n = 220,000);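 active means activation above its plate's cutoff, the mean activation of the plate's test wells plus 3 SD, cut at about 12% in these data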
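Test system – HEK293 line with stable expression of human TRPML3-YFP channel · Control set – carbachol 87 µM final as high control (100%), DMSO as low control (0%) · Signal – Fluo-8 calcium dye fluorescence, ex 470-495, em 515-575 nm · Incubation – 1-h 37 °C dye load, 5-s basal, 120-s post-compound reads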
TAAR1 antag – antagonists of human TAAR1. CHO RD-HGA16 TAAR1, Fluo-8 calcium fluorescence, antagonist. inhibition, % at 3 µM. actives 1.5% (n = 360,000). AID 624466;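 active means inhibition above a per-plate cutoff, the mean inhibition of test compounds on that plate plus 3 SD, cut at about 49% in these data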
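System: CHO RD-HGA16 cells bearing hTAAR1. Reagent: EC80 β-phenethylamine stimulus. Schedule: seeding 17-24 h prior, 75-min 37 °C, 30-min RT dye loading. Signal: Fluo-8 intracellular calcium dye fluorescence, real-time kinetic reads. Read-out: % inhibition from peak post-agonist over basal fluorescence ratio. Benchmarks: vehicle wells and EC80 agonist wells. Replicates: n of 1.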
TAAR1 agonist – agonists of human TAAR1. Q96RJ0. CHO RD-HGA16 TAAR1, Fluo-8 calcium fluorescence; vehicle wells 0%, saturating PEA agonist 100%. activation, % at 3 µM. actives 0.99% (n = 360,000). AID 624467;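 active means activation above the mean activation of all test compounds in the run plus 3 SD, cut at about 38% in these data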
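System: CHO-derived RD-HGA16 cells with stable Gα16 and human TAAR1. Times: 17-24 h plating, Fluo-8 75 min 37 °C, 30 min RT. Measured by: calcium-sensitive Fluo-8 signal, excitation 470-495, emission 515-575 nm. Read-out basis: % activation relative to PEA EC100 response. Control set: DMSO and PEA EC100. Repeats: no replicates (n 1).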
LANA-H2A inh – blocks KSHV LANA binding to histone H2A/H2B | Q9QR71 | cell-free LANA-H2A/H2B peptide, fluorescence polarization | inhibition, % (no concentration beside the values) | actives 0.6% (n = 320,000); in the data active means inhibition mostly above about 10%, no sharp cut-off; inactive means mostly below about 6.7%
GPR7 antagonist – antagonists of human GPR7 (neuropeptides B/W receptor 1) | actives 1.1% (n = 290,000) | AID 1861 | P48145 | GPR7-expressing cells, fluorescence antagonist assay | inhibition, % at 4.4 µM; in the data active means inhibition above about 16%, passing the limit was not always enough;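 further: cells stimulated with the agonist NPW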
Target sequence (P48145 whole entry, looked up): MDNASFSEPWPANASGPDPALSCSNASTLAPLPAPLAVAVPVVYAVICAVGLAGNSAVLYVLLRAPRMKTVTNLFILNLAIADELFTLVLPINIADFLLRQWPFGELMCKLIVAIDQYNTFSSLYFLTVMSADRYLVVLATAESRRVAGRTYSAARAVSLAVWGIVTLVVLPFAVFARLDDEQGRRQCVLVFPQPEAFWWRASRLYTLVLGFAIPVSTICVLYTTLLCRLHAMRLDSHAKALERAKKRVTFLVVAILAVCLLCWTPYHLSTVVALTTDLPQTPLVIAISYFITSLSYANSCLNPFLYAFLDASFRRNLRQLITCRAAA
GPR7 antag conf – confirmation of human GPR7 antagonists. inhibition, % at 4.4 µM. shares compounds with GPR7 antagonist. AID 1952. GPR7-expressing cells, calcium fluorescence antagonist mode. actives 52% (n = 2,400); in the data active means inhibition above about 24%;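 further: stimulated with the GPR7 agonist NPW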
MCHR1 antagonist – counter-screen for GPR7 antagonists: antagonists of human MCHR1. shares compounds with GPR7 antagonist. MCHR1-expressing cells, fluorescence antagonist assay. inhibition, % at 4.4 µM. actives 62% (n = 2,400). AID 2148; in the data active means inhibition above about 22%
A number is an active result; 0 = inactive; - = no result shown. In the library only some 3.4% were active in any assay of this set; here they are far more common.

SMILES | zfTRPN1 agonist | TRPML3 agonist | TAAR1 antag | TAAR1 agonist | LANA-H2A inh | GPR7 antagonist | GPR7 antag conf | MCHR1 antagonist
O=C(NCCCc1ccc(F)cc1)C1CCC(=O)N(CCCN2CCCC2=O)C1 (stereo not given) | - | - | 0 | 0 | 0 | 35 | 0 | 0
CCCCCNC(=O)[C@@H]1CSC2c3ccccc3C(=O)N21 (stereo not given in full) | - | - | 0 | 0 | 0 | 0 | - | -
CN1CCN(c2nc(-c3ccc(Cl)cc3)nc3ccccc23)CC1 | - | - | 0 | 0 | - | 53 | 41 | 36
COc1cc(/C=C(\C#N)c2nc3ccccc3o2)ccc1O | 66 | 16 | 51 | 58 | 0 | 26 | 36 | 46
COCCn1c(SCc2ccc(OC)c(F)c2)nc2ccccc2c1=O | 0 | 0 | 0 | 0 | 0 | 0 | - | -
Cc1nnc(SCC(=O)NC2CCS(=O)(=O)C2)n1-c1ccccc1 (stereo not given) | 0 | 0 | 0 | 0 | 0 | 25 | 0 | 0
CC1CCC(C(C)C)C(OC(=O)Cn2c(-c3ccccc3)[n+](C)c3ccccc32)C1 (stereo not given) | 0 | 0 | 0 | 0 | 172 | 86 | 92 | 83
O=C(Nc1ccc(S(=O)(=O)Nc2ccc(F)cc2)cc1)c1ccc(CN2CCOCC2)cc1 | 0 | 0 | 0 | 0 | 0 | 30 | 66 | 77
CCC(=O)c1ccc(OC(=O)Cc2ccc(OC)cc2)cc1 | - | - | 0 | 0 | 0 | 0 | - | -
CC(C)[C@H](NC(=O)CC1CCCC1)C(=O)N1CCC[C@H]1C(=O)NCc1ccccc1 | - | - | 0 | 0 | - | - | - | -
CCCN(C(=O)CCNC(=O)Cn1cnc2ccccc2c1=O)c1cccc(Cl)c1 | - | - | - | - | 0 | 0 | - | -
O=C(N/N=C/c1ccc(-c2ccccc2[N+](=O)[O-])o1)c1cccnc1 | 0 | 0 | 0 | 0 | 0 | 0 | - | -
COc1ccc(C(=O)/C=C/c2ccccc2)c(OC)c1 | 0 | 0 | 0 | 0 | 0 | 0 | - | -
O=P(c1ccccc1)(c1ccccc1)C1CCCO1 (stereo not given) | 0 | 0 | 0 | 0 | 0 | 42 | 0 | 0
CN(CC(=O)Nc1cccc(C(F)(F)F)c1)Cc1ccccc1 | - | - | 0 | 0 | 0 | 26 | 24 | 35
CC(=O)c1ccc(N2CCN(C(=O)Cc3n[nH]c(=O)c4ccccc34)CC2)cc1 | 0 | 0 | 0 | 0 | 0 | 0 | - | -
O=C(c1ccncc1)N1CCN(S(=O)(=O)c2cccc(C(F)(F)F)c2)CC1 | - | - | 0 | 0 | 0 | - | - | -
Clc1ccc2c(NCc3ccco3)ncnc2c1 | 0 | 0 | 0 | 0 | 0 | 23 | 0 | 0
O=C(Nc1c2c(nn1-c1ccc([N+](=O)[O-])cc1)CS(=O)(=O)C2)c1ccco1 | - | - | 0 | 0 | 0 | 0 | - | -
N#C/C(=C\c1ccc(N2CCOCC2)c([N+](=O)[O-])c1)c1nc2ccccc2[nH]1 | 0 | 0 | 0 | 0 | 0 | 0 | - | -
CC(C)Oc1ccc2ccccc2c1CNC[C@H]1O[C@@H](n2cnc(C(N)=O)n2)[C@H](O)[C@@H]1O | - | - | 0 | 0 | - | - | - | -
Cc1cccc(OCC(O)Cn2c(=N)n(Cc3ccccc3)c3ccccc32)c1 (stereo not given) | 0 | 0 | 0 | 0 | 0 | 31.4 | 35.9 | 69.2
CN(C)c1ccc(-c2nn3c(-c4ccccc4Cl)nnc3s2)cc1 | 0 | 0 | 0 | 0 | 0 | 25 | 33 | 75
CCSc1ncc(/C=N/Nc2ccc(Cl)cc2)n1C | 0 | 0 | 0 | 0 | 0 | 25 | 0 | 40
O=C(c1ccccc1)N1CCC2CCN(S(=O)(=O)c3ccccc3)CC21 (stereo not given) | - | - | 0 | 0 | - | - | - | -
CCCc1c(C(=O)N/N=C/C=C/c2ccccc2)nnn1-c1nonc1N | - | - | 0 | 0 | - | - | - | -
CCOC(=O)[C@@H]1CSCCS(=O)(=O)N1C(=O)[C@H](CC(C)C)NC(=O)OC(C)(C)C | - | - | 0 | 0 | - | - | - | -
CCOC(=O)CSc1nc(N)c(C#N)c(-c2ccc(OCC)cc2)c1C#N | 0 | 0 | 0 | 0 | 0 | 22 | 0 | 22
CCn1c(=O)c(=O)[nH]c2cc(C(=O)NC3CCCc4ccccc43)ccc21 (stereo not given) | 0 | 0 | 0 | 0 | 0 | 23 | 0 | 0
